Experimental data published in ChEMBL document CHEMBL1153840, “Targeting of the Brucella suis virulence factor histidinol dehydrogenase by histidinol analogues results in inhibition of intramacrophagic multiplication of the pathogen” (Antimicrob Agents Chemother, 2007).
Calls of active or inactive are those of the source. The calls are words filed in the database; no cut-off is given here.

Assays:
Brucella suis [1] = assay: Antibacterial activity against Brucella suis 1330 assessed as reduction in bacterial growth in minimal medium after 96 hrs relative to control; assay type: functional
Histidinol dehydrogenase = molecular target: T1, Histidinol dehydrogenase (Brucella suis biovar 1 (strain 1330), UniProt Q8G2R2); assay: Inhibition of Brucella suis histidinol dehydrogenase
T1 sequence (Q8G2R2 whole entry): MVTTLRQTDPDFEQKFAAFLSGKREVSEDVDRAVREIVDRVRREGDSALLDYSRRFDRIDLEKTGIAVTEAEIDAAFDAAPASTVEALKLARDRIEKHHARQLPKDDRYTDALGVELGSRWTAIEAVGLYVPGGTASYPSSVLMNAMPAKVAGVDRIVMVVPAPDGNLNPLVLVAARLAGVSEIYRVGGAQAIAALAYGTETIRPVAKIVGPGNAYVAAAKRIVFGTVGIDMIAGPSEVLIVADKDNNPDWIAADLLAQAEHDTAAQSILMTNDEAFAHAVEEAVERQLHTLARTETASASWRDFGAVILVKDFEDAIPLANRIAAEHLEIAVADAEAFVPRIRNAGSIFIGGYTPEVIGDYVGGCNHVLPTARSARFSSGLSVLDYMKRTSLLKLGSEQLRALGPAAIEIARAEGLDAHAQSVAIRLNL

Brucella suis [2] = assay: Antibacterial activity against Brucella suis 1330 in minimal medium at 100 uM after 96 hrs; assay type: functional, organism-based
THP-1 = assay: Toxicity against human THP1 cells at 25 uM after 48 hrs by trypan blue exclusion method; assay type: cell-based; conditions: thp-1, 48 h
Method in brief: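 Infected THP1 macrophage-like cells are stained with trypan blue at 48 h postinfection, at the drug concentrations used in the intracellular assay.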

Brucella suis [3] = assay: Antibacterial activity against Brucella suis 1330 assessed as reduction in bacterial intramacrophagic multiplication in human THP1 cells at 25 uM treated 90 mins postinfection measured 24 hrs postinfection relative to control; assay type: functional, THP-1
Brucella suis [4] = assay: Growth inhibition of Brucella suis 1330 in minimal medium devoid of 1 mM histidine at 100 uM after 96 hrs; assay type: functional, organism-based
Brucella suis [5] = assay: Inhibition of intracellular replication of Brucella suis 1330 in human THP1 cells assessed as reduction in number of viable intracellular bacteria at 25 uM treated 90 mins postinfection measured 24 hrs postinfection relative to control; assay type: functional, organism-based; conditions: THP-1
Brucella suis [6] = assay: Antibacterial activity against Brucella suis 1330 in minimal medium after 96 hrs; assay type: functional, organism-based
Brucella suis [7] = assay: Growth inhibition of Brucella suis 1330 in minimal medium containing 1 mM histidine at 100 uM after 96 hrs; assay type: functional, organism-based

| SMILES | fold change (FC) (Brucella suis [1]) | IC50 (Histidinol dehydrogenase) [nM] | inhibition (Brucella suis [2]) | Activity (THP-1) | fold change (FC) (Brucella suis [3]) | Activity (Brucella suis [4]) | Activity (Brucella suis [5]) | inhibition (Brucella suis [6]) | Activity (Brucella suis [7]) |
| --- | --- | --- | --- | --- | --- | --- | --- | --- | --- |
| Cl.Cl.N[C@@H](Cc1c[nH]cn1)C(=O)Cc1ccc2c(c1)OCO2 | 12 | 6 | – | – | – | – | – | – | – |
| Cl.Cl.N[C@@H](Cc1c[nH]cn1)C(=O)Cc1ccc(-c2ccccc2)cc1 | 12 | 6 | Active | Non-toxic | 50 | Active | Active | Dose-dependent effect | inactive |
| Cl.Cl.N[C@@H](Cc1c[nH]cn1)C(=O)Cc1ccccc1 | 12 | 6 | – | – | – | – | – | – | – |
| Cl.Cl.N[C@@H](Cc1c[nH]cn1)C(=O)Cc1ccc(Br)cc1 | 12 | – | Active | Non-toxic | 50 | – | Active | Dose-dependent effect | – |
| Cl.Cl.N[C@@H](Cc1c[nH]cn1)C(=O)Cc1ccc(OCc2ccccc2)cc1 | 12 | – | – | – | – | – | Active | – | – |
| Cl.Cl.N[C@@H](Cc1c[nH]cn1)C(=O)Cc1c(F)c(F)c(F)c(F)c1F | 12 | 6 | – | – | – | – | – | – | – |
| Cl.Cl.N[C@@H](Cc1c[nH]cn1)C(=O)Cc1ccc(F)cc1F | 12 | 6 | – | – | – | – | – | – | – |
| Cl.Cl.N[C@@H](Cc1c[nH]cn1)C(=O)Cc1ccc(Cl)c(Cl)c1 | 12 | 6 | – | – | – | – | – | – | – |
| Cl.Cl.N[C@@H](Cc1c[nH]cn1)C(=O)Cc1ccc(Cl)cc1 | 12 | 6 | Active | Non-toxic | 50 | – | Active | Dose-dependent effect | – |
| Cl.Cl.N[C@@H](Cc1c[nH]cn1)C(=O)Cc1ccc2ccccc2c1 | 12 | 6 | Active | Non-toxic | 50 | – | Active | Dose-dependent effect | – |
| Cl.Cl.N[C@@H](Cc1c[nH]cn1)C(=O)Cc1ccc(Oc2ccccc2)cc1 | 12 | 6 | – | – | – | – | – | – | – |
| Cl.Cl.N[C@@H](Cc1c[nH]cn1)C(=O)Cc1cccc2ccccc12 | 12 | 6 | – | – | – | – | – | – | – |
| Cl.Cl.N[C@@H](Cc1c[nH]cn1)C(=O)Cc1ccc(F)cc1 | 12 | 6 | Active | – | – | – | – | – | – |
| Cc1ccc(CC(=O)[C@@H](N)Cc2c[nH]cn2)cc1.Cl.Cl | 12 | 6 | – | – | – | – | – | – | – |
| COc1ccc(CC(=O)[C@@H](N)Cc2c[nH]cn2)cc1.Cl.Cl | 12 | 6 | – | – | – | – | – | – | – |
